Drawing on ChEMBL document CHEMBL2163326, “Investigations on the 1-(2-biphenyl)piperazine motif: identification of new potent and selective ligands for the serotonin(7) (5-HT(7)) receptor with agonist or antagonist action in vitro or ex vivo” (J Med Chem, 2012), this text covers Activity, Ki and IC50 for 20 molecules.

In assay [1] the target is 5-hydroxytryptamine receptor 7 (Cavia porcellus) (UniProt P50407). Description: Agonist activity at 5HT7 receptor in guinea pig ileum assessed as inhibition of substance P-induced smooth muscle contraction at 1 uM. The class given is functional, tissue-based. The essentials: (§1)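 Isolated guinea pig ileum was contracted with substance P. Relaxation was scored as percent relaxation of that contraction. Each run included a cocktail of non-5-HT7 receptor antagonists. To test 5-HT7 mediation, relaxation was repeated with the selective 5-HT7 antagonist at 3 μM; reversal was taken as 5-HT7-mediated.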

Assay [2] shares this target. The experiment in a line: Agonist activity at 5HT7 receptor in guinea pig ileum assessed as inhibition of substance P-induced smooth muscle contraction at 2 uM. The class given is functional, tissue-based. The essentials: as §1
For assay [3] the target is unchanged. The experiment in a line: Agonist activity at 5HT7 receptor in guinea pig ileum assessed as inhibition of substance P-induced smooth muscle contraction at 2 uM in presence of 3 uM SB-269970. The class given is functional, tissue-based. The essentials:
as §1

For assay [4] the target is unchanged. The experiment in a line: Agonist activity at 5HT7 receptor in guinea pig ileum assessed as inhibition of substance P-induced smooth muscle contraction at 0.5 uM. The class given is functional, tissue-based. The method, boiled down: as §1
For assay [5] the target is unchanged. The experiment in a line: Agonist activity at 5HT7 receptor in guinea pig ileum assessed as inhibition of substance P-induced smooth muscle contraction at 1 uM in presence of 3 uM SB-269970. The class given is functional, tissue-based. The essentials: as §1
Assay [6] concerns the target T1, 5-hydroxytryptamine receptor 1A (Homo sapiens) (UniProt P08908).
T1 sequence (whole entry): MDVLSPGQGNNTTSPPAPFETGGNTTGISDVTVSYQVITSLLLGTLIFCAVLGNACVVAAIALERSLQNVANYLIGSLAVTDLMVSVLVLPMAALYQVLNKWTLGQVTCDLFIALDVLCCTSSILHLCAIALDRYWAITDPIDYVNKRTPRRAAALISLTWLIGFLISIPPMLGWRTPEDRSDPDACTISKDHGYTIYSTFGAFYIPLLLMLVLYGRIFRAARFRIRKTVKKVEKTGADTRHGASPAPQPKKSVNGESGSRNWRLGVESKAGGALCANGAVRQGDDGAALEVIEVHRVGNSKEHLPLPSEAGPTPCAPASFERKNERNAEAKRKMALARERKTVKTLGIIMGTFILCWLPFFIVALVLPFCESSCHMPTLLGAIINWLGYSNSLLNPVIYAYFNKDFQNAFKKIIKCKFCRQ
The experiment in a line: Displacement of [3H]-8-OH-DPAT from human cloned 5HT1A receptor at 100 nM. A general note: Loss of bound radioactivity is the signal in a displacement assay; it reports binding, not function.

Assay [7] concerns the target T2, 5-hydroxytryptamine receptor 7 (Homo sapiens, UniProt P34969). The experiment in a line: Displacement of [3H]-5-CT from human cloned 5HT7 receptor.
The target of assay [8] is Adrenergic receptor alpha-1 (Rattus norvegicus) (UniProt P15823+P23944+P43140). The experiment in a line: Displacement of [3H]prazoin from rat cerebral cortex adrenergic alpha1 receptor at 100 nM. The class given is tissue-based. The method, boiled down:
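[3H]prazosin displacement was measured on rat cerebral cortex membranes, using one test concentration of 100 nM. Values are the mean of two independent experiments.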

The target of assay [9] is T3, 5-hydroxytryptamine receptor 1A (Homo sapiens, UniProt P08908).
T3 sequence (P08908 whole entry): T1 sequence (whole entry)
Description: Displacement of [3H]-8-OH-DPAT from human cloned 5HT1A receptor.

Assay [10] concerns the target 5-hydroxytryptamine receptor 7 (Cavia porcellus) (UniProt P50407). The experiment in a line: Agonist activity at 5HT7 receptor in guinea pig ileum assessed as inhibition of substance P-induced smooth muscle contraction at 0.5 uM in presence of 3 uM SB-269970. The class given is functional, tissue-based. The method, boiled down: as §1
Assay [11] deals with T4, Adrenergic receptor alpha-1 (Rattus norvegicus, UniProt P15823+P23944+P43140).
T4 sequence (P15823 whole entry): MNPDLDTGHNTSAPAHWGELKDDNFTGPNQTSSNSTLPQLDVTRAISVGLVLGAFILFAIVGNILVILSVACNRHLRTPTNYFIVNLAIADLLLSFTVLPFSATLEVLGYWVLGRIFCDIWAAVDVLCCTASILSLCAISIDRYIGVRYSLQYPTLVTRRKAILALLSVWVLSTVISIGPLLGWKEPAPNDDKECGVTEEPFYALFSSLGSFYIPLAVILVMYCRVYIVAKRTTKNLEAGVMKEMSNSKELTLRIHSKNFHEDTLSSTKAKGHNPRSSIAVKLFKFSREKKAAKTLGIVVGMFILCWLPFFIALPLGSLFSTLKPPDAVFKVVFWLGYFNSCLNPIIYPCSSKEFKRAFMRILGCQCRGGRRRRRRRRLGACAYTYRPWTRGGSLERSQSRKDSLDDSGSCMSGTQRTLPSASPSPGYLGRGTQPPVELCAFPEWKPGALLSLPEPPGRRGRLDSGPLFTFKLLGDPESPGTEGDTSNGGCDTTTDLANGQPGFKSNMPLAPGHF
T4 sequence (P23944 whole entry): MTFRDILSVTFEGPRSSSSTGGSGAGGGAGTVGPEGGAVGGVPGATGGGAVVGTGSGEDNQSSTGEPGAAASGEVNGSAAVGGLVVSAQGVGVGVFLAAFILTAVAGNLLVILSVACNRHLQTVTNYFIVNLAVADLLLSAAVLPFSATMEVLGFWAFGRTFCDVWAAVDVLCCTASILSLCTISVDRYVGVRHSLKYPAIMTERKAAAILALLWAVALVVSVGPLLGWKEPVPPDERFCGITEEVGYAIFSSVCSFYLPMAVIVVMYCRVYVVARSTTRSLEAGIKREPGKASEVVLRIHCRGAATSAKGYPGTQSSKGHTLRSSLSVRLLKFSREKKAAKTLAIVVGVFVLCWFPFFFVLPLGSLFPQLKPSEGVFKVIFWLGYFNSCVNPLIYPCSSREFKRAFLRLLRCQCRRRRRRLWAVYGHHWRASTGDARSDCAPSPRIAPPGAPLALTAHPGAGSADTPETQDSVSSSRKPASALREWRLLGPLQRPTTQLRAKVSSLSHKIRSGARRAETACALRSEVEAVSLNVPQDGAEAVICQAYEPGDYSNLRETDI
T4 sequence (P43140 whole entry): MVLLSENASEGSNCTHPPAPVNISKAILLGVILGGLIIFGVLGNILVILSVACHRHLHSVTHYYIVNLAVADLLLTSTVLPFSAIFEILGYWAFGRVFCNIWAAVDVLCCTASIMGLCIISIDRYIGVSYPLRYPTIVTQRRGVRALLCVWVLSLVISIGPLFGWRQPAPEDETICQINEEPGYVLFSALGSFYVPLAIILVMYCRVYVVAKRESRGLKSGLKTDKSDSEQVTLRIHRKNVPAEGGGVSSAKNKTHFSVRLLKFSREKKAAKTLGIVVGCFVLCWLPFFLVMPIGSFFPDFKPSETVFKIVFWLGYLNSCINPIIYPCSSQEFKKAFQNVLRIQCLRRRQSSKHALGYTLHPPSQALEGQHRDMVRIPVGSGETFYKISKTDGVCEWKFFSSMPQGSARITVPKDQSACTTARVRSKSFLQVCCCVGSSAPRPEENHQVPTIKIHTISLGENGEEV
The experiment in a line: Displacement of [3H]prazoin from rat cerebral cortex adrenergic alpha1 receptor. The class given is tissue-based.

Assay [12] concerns the target 5-hydroxytryptamine receptor 7 (Rattus norvegicus, UniProt P32305). The experiment in a line: Displacement of [3H]LSD from rat kidney proximal convoluted tubule 5HT7R expressed in COS7 cells. The class given is cell-based, COS-7.
Assay [13] concerns the target T2, 5-hydroxytryptamine receptor 7. Description: Antagonist activity at human 5HT7A receptor expressed in human HeLa cells assessed as inhibition of 5-HT-induced cAMP accumulation by ELISA. The class given is functional, cell-based. The essentials:
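HeLa cells stably expressing human 5-HT7(a) were seeded in 96-well plates. They were co-treated with 1 μM 5-HT plus test agent. Intracellular cAMP was read by ELISA, and IC50 was taken for inhibition of 5-HT-stimulated cAMP accumulation.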

Assay [14] has the same target. The experiment in a line: Agonist activity at human 5HT7A receptor expressed in human HeLa cells assessed as stimulation of cAMP accumulation. The class given is functional, cell-based. The method, boiled down: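 HeLa cells stably expressing human 5-HT7(a) receptor were cultured and seeded into 96-well plates. Cells were exposed to test agent alone, and intracellular cAMP was measured by ELISA.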

The source made the active and inactive calls. The calls are words filed in the database; no cut-off is given here. Bounds are passed on as bounds.

T2 sequence (P34969 whole entry): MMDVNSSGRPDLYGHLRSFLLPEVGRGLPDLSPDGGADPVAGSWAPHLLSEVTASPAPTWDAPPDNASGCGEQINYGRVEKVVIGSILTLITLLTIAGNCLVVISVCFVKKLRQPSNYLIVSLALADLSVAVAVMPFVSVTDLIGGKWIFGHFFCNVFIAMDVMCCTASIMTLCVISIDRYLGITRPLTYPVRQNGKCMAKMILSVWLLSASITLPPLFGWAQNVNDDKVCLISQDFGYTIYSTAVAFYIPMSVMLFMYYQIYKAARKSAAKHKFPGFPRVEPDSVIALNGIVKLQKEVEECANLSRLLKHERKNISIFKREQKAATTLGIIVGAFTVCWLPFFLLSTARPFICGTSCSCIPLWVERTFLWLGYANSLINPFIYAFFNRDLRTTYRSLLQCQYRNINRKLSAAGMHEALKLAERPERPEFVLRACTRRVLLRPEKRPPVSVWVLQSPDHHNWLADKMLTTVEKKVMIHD
Sequence of 5-hydroxytryptamine receptor 7 (Cavia porcellus) (P50407 whole entry): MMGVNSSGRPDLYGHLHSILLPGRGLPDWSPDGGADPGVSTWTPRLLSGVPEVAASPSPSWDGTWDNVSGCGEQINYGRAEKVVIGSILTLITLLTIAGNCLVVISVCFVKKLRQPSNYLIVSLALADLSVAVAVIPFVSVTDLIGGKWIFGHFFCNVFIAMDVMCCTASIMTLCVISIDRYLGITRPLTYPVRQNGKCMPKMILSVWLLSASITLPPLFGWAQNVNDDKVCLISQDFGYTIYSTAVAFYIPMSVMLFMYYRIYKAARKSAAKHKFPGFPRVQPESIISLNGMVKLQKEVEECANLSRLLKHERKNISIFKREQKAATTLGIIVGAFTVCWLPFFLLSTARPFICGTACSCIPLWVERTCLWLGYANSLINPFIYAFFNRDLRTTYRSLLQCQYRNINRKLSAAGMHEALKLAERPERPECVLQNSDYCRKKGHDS
Sequence of 5-hydroxytryptamine receptor 7 (Rattus norvegicus, UniProt P32305) (P32305 whole entry): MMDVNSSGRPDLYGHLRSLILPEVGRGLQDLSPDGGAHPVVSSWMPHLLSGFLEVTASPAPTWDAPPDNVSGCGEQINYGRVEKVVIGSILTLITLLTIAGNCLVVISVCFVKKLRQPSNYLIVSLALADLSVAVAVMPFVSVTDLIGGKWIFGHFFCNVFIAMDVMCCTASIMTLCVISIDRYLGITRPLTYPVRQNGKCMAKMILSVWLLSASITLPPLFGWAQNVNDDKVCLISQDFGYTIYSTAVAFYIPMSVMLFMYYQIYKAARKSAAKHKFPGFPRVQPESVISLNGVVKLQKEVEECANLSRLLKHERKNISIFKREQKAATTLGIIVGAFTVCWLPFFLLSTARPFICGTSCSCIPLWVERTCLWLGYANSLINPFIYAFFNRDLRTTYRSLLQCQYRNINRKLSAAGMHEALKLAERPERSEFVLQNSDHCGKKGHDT

As to `Cc1nn(C)c(C)c1-c1cccc2c1CC[C@H](N(C)C)C2`, the outcome in assay [1] and in [2] was Active. Moreover, the outcome in assay [3], in assay [4] and in [5] was inactive.
Consider `COc1ccc(-c2cccc(N3CCNCC3)c2)cc1`, for which the results for the Activity in [6] and in [8] were 42% and 29%, respectively. Besides, the inhibitory constant (Ki) in [7] was more than 5000 nM.
Take `Cc1ccccc1-c1cccc(N2CCNCC2)c1`: the inhibition constant (Ki) is 17.4 nM in assay [9] and 1.4 nM in [7].
In the case of `Cc1ccc(-c2cccc(N3CCNCC3)c2)cc1C`, the Activity in assay [6] worked out at 34%; in assay [8], 7%. Also, the affinity in [7], expressed as Ki, was 93 nM.
With `Fc1ccc(-c2cccc(N3CCNCC3)c2)cc1`, the inhibition constant Ki in assay [9] amounted to 63.2 nM; in assay [7] it was 109 nM. This molecule came in with an Activity in [8] of 3%.
Take `COc1ccccc1-c1ccccc1N1CCNCC1`: affinity in assay [7] was put at a Ki of 18.4 nM. In other words, the double-digit nanomolar range.
As to `O=[N+]([O-])c1ccc(-c2cccc(N3CCNCC3)c2)cc1`, the inhibitory constant (Ki) in assay [9] was 31.4 nM; in assay [7] it was 13 nM. Besides, the Activity in assay [8] was determined as 8%.
On to `Fc1ccc(-c2ccccc2N2CCNCC2)cc1`, for which the result in [1] and in assay [4] was Active. The Activity in assay [6] turned out to be 15%; in [8], 14%. The molecule also displayed an inhibition constant Ki in [7] of 2.7 nM. Also, the result in assay [10] and in assay [5] was inactive.
For the molecule `c1ccc(-c2cccc(N3CCNCC3)c2)cc1`, the Ki is 72.1 nM in [9] and 25 nM in [7]. This molecule also came in with an Activity in [8] of 21%.
In the case of `c1ccc(-c2ccccc2N2CCNCC2)nc1`, the Activity was 23% in assay [6] and 11% in [8]. The affinity in [7] corresponds to a Ki of 23 nM.
Regarding `c1ccc(-c2cccc(N3CCNCC3)c2)nc1`, the Ki in assay [9] stood at 14.9 nM; in assay [7], 80 nM. For the same molecule, in [8], the Activity worked out at 27%.
`COc1ccccc1-c1cccc(N2CCNCC2)c1`: the affinity in assay [7] corresponds to a Ki of 8.2 nM.
On to `Cc1ccc(-c2ccccc2N2CCNCC2)cc1C`, for which the outcome in assay [1] and in assay [2] was Active. In addition, the Activity in [6] came to 22%. In addition, the Ki in [7] was found to be 1.9 nM; in assay [11], 165 nM. Further, in assay [3], the result was inactive.
Take `COc1cccc(OC)c1-c1cccc(N2CCNCC2)c1`: the figures for the Ki in assay [9] and in assay [7] were 149 nM and 7.1 nM, respectively. The Activity in assay [8] was 3%.
In turn, `c1ccc2c(N3CCNCC3)cccc2c1` yielded a Ki in [12] of 83 nM.
As for `O=[N+]([O-])c1ccc(-c2ccccc2N2CCNCC2)cc1`, in assay [6], the Activity came out at 16%. The Ki amounted to 7 nM in assay [7] and 105 nM in [11].
As for `c1ccc(-c2ccccc2N2CCNCC2)cc1`, in assay [13], the half-maximal inhibitory concentration (IC50) was 531 nM. The result in assay [1] and in assay [4] was Active. In addition, the Ki came to 99 nM in assay [9], 1.4 nM in [7] and 59.1 nM in assay [11]. The result in assay [10], in [5] and in assay [14] was inactive.
As for `COc1ccc(-c2ccccc2N2CCNCC2)cc1`, the IC50 in assay [13] was found to be 438 nM. Besides, the result in [1] and in assay [4] was Active. Moreover, the Ki came out at 476 nM in assay [9], 2.6 nM in [7] and 156 nM in assay [11]. The result in assay [10], in [5] and in [14] was inactive.
`Cc1ccccc1-c1ccccc1N1CCNCC1`: in [7], the affinity corresponds to a Ki of 6.9 nM.
Turning to `COc1cccc(OC)c1-c1ccccc1N1CCNCC1`, the Activity in assay [6] amounted to 21%; in [8] it was 10%. In assay [7], this molecule displayed an inhibition constant Ki of 96 nM.

The Ki is the equilibrium dissociation constant of an inhibitor or competing ligand from its target. A lower Ki goes with higher affinity. A word on the IC50: it is the concentration needed to halve the response being measured.
